Test results taken from ChEMBL document CHEMBL3407409, “Synthesis of diethyl 4-substituted-2,6-dimethyl-1,4-dihydropyridine-3,5-dicarboxylates as a new series of inhibitors against yeast α-glucosidase” (Eur J Med Chem, 2015).
The source made the active and inactive calls. No cut-off for these calls is given here.

What was measured:
3T3 = experiment: Cytotoxicity against […] 3T3 cells by MTT assay; type: cell-based; conditions: Mus musculus, NIH3T3
How it was run: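 […] fibroblast 3T3 cells (2×10^5 cells/mL) grown overnight at 37 °C under CO2, then given serial dilutions (100–12.5 µg/mL) in DMEM with 5% FBS and penicillin/streptomycin. MTT (2 mg/mL in PBS) added for 4 h. Formazan dissolved in DMSO and read at 540 nm; viability taken as the OD ratio.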

Alpha-glucosidase MAL12 [1] = molecular target: T1, Alpha-glucosidase MAL12 (Saccharomyces cerevisiae S288c, UniProt P53341); experiment: Inhibition of Saccharomyces cerevisiae alpha-glucosidase using p-nitrophenyl alpha-D-glucopyranoside as substrate preincubated for 15 mins measured up to 30 mins by spectrophotometry
How it was run: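 Yeast enzyme 0.2 U/mL held with graded inhibitor levels for 15 min at 37 °C in 0.1 M phosphate buffer pH 6.8, DMSO 7% final; p-nitrophenyl α-D-glucopyranoside 0.7 mM final added, A400 followed up to 30 min. DMSO-only control; % inhibition = 100 − (OD test/OD control) × 100.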

[2] = molecular target: T2, Beta-glucuronidase (Homo sapiens) (UniProt P08236); experiment: Inhibition of beta-glucuronidase (unknown origin) using p-nitrophenyl-beta-D-glucuronide as substrate preincubated for 30 mins by spectrophotometry
T2 sequence (whole entry): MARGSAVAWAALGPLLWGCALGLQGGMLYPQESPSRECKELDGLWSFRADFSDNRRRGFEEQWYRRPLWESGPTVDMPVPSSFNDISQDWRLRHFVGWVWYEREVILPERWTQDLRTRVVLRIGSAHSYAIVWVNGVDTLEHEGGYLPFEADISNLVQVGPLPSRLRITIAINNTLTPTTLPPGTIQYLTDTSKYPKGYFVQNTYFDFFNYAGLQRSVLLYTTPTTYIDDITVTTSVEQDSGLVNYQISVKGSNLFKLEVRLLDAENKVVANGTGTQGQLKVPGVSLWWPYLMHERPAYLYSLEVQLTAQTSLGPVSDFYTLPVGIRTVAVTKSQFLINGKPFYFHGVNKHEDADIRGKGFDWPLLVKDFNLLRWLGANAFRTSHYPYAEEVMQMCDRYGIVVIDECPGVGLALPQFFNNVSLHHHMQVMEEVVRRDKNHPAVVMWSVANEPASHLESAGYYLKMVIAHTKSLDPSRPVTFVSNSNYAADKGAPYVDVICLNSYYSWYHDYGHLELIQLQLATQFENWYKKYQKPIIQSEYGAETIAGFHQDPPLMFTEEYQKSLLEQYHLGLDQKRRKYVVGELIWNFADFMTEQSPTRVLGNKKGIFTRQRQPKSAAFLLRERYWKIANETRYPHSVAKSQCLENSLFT
How it was run: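 Enzyme (1 U) in 0.1 M acetate buffer held with compound (DMSO 2% final) at 37 °C for 30 min. Then 0.4 mM p-nitrophenyl-β-D-glucuronide added and p-nitrophenol read at 405 nm. Run in triplicate.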

[3] = molecular target: Carbonic anhydrase 2 (Bos taurus) (UniProt P00921); experiment: Inhibition of purified bovine erythrocyte carbonic anhydrase 2 using 4-PNA as substrate preincubated for 15 mins by spectrophotometry
How it was run: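 Bovine erythrocyte CA-II (0.1 mg/mL stock) in 20 mM HEPES-Tris pH 7.4, DMSO 10% final, preincubated with compound for 15 min. Reaction started with 0.7 mM 4-nitrophenyl acetate (in ethanol). 4-Nitrophenol read at 400 nm each minute for 30 min. Triplicates at several concentrations.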

Serpentes = experiment: Inhibition of snake venom phosphodiesterase-1 using bis-(p-nitropheny1) phosphate as substrate preincubated for 30 mins by spectrophotometry
How it was run: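 Snake venom enzyme, 0.000742 U/well final, in 33 mM Tris–HCl pH 8.8 with 30 mM Mg-acetate. Pre-incubated 30 min with test samples. Substrate bis-(p-nitrophenyl) phosphate at 0.33 mM. Rate of p-nitrophenol release (change in OD/min) followed at 410 nm, 37 °C, in microplate format. Cysteine and EDTA used as positive controls. Run in triplicate.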

[4] = molecular target: Oligo-1,6-glucosidase IMA1 (Saccharomyces cerevisiae S288c) (UniProt P53051); experiment: Ratio of acarbose IC50 to compound IC50 for Saccharomyces cerevisiae alpha-glucosidase using p-nitrophenyl alpha-D-glucopyranoside as substrate preincubated for 15 mins measured up to 30 mins by spectrophotometry
Alpha-glucosidase MAL12 [5] = molecular target: T1, Alpha-glucosidase MAL12; experiment: Non-competitive inhibition of Saccharomyces cerevisiae alpha-glucosidase using p-nitrophenyl alpha-D-glucopyranoside as substrate preincubated for 15 mins by Lineweaver-Burk plot method
How it was run: (§1)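 Kinetics on the yeast enzyme: 1/rate plotted against 1/substrate (Lineweaver-Burk) at several inhibitor levels, e.g. 60, 70 and 80 µM, to see effects on Km and Vmax. Ki taken from a replot of Lineweaver-Burk slopes against inhibitor concentration and checked by Dixon plot (1/rate against inhibitor concentration). Points are the mean of three experiments.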

[6] = molecular target: Oligo-1,6-glucosidase IMA1 (Saccharomyces cerevisiae S288c) (UniProt P53051); experiment: Non-competitive inhibition of Saccharomyces cerevisiae alpha-glucosidase using p-nitrophenyl alpha-D-glucopyranoside as substrate preincubated for 15 mins by Dixon plot method; how it was run: as §1
Alpha-glucosidase MAL12 [7] = molecular target: T1, Alpha-glucosidase MAL12; experiment: Competitive inhibition of Saccharomyces cerevisiae alpha-glucosidase using p-nitrophenyl alpha-D-glucopyranoside as substrate preincubated for 15 mins by Lineweaver-Burk plot method

Chain of Carbonic anhydrase 2 (Bos taurus) (P00921 2-260 limits assumed): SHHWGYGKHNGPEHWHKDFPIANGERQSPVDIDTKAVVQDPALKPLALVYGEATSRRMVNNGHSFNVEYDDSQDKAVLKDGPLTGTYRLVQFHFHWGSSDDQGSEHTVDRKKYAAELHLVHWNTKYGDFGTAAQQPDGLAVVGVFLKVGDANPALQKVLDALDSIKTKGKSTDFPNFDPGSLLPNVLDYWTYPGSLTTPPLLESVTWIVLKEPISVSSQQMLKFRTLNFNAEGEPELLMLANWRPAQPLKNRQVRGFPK
Chain of Oligo-1,6-glucosidase IMA1 (Saccharomyces cerevisiae S288c) (P53051 whole entry): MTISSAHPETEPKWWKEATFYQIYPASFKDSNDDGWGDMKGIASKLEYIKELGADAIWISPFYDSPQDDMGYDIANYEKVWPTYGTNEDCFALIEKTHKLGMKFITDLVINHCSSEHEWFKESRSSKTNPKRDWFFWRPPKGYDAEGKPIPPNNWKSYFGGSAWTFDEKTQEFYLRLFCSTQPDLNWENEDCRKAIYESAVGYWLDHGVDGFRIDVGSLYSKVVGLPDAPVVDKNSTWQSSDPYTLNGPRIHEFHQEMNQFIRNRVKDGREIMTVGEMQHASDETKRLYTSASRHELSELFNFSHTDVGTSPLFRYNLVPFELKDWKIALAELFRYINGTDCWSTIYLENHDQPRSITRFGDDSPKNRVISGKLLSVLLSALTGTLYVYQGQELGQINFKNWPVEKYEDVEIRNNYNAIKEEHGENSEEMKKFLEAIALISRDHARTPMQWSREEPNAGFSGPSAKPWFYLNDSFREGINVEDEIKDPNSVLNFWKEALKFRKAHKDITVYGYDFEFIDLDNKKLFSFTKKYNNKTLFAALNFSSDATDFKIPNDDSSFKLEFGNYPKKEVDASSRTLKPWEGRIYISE
T1 sequence (P53341 whole entry): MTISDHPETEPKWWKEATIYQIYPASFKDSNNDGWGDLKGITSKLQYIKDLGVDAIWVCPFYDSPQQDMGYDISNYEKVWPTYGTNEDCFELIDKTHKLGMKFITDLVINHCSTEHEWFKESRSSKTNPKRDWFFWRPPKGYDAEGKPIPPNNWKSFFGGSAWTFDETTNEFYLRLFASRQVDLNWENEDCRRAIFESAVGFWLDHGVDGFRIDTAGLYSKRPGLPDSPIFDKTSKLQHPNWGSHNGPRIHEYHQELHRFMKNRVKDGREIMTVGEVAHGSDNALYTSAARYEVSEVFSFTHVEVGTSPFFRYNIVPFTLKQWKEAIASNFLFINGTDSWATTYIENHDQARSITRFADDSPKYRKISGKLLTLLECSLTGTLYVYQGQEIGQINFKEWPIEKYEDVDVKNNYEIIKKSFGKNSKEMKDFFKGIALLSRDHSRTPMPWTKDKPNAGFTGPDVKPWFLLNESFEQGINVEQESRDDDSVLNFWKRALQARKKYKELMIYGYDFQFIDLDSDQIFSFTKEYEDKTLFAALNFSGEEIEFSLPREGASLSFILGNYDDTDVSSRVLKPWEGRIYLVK

| Compound | IC50 (Alpha-glucosidase MAL12 [1]) [µM] | IC50 (3T3) [µM] | inhibition [2] | inhibition [3] | inhibition (Serpentes) [%] | Ratio IC50 [4] | Ki (Alpha-glucosidase MAL12 [5]) [µM] | inhibition [6] | Ki (Alpha-glucosidase MAL12 [7]) [µM] |
| --- | --- | --- | --- | --- | --- | --- | --- | --- | --- |
| CCOC(=O)C1=C(C)NC(C)=C(C(=O)OCC)C1c1cccs1 | 74.3 | > 30 | inactive | inactive | 8 | – | – | – | – |
| CCOC(=O)C1=C(C)NC(C)=C(C(=O)OCC)C1c1ccc(OC)cc1 | 65.1 | > 30 | 12.4% | inactive | 8.1 | – | – | – | – |
| CCOC(=O)C1=C(C)NC(C)=C(C(=O)OCC)C1c1cccc([N+](=O)[O-])c1 | 35 | > 30 | 22.3% | 11.7% | 11.4 | 26 | 25 | Active | – |
| CCOC(=O)C1=C(C)NC(C)=C(C(=O)OCC)C1c1ccc(O)c(O)c1 | 274 | 28.6 | – | – | – | – | – | – | – |
| CCOC(=O)C1=C(C)NC(C)=C(C(=O)OCC)C1c1ccc([N+](=O)[O-])cc1 | 51 | > 30 | 14.1% | 9.7% | 20.3 | 18 | – | – | 66 |

Further lines, with some results ahead:

| IC50 (Alpha-glucosidase MAL12 [1]) [µM] | Compound | IC50 (3T3) [µM] | inhibition [2] | inhibition [3] | inhibition (Serpentes) [%] | Ratio IC50 [4] | Ki (Alpha-glucosidase MAL12 [5]) [µM] | inhibition [6] | Ki (Alpha-glucosidase MAL12 [7]) [µM] |
| --- | --- | --- | --- | --- | --- | --- | --- | --- | --- |
| 118 | CCOC(=O)C1=C(C)NC(C)=C(C(=O)OCC)C1c1ccc(C)cc1 | > 30 | – | – | – | – | – | – | – |
| 122 | CCCCC1C(C(=O)OCC)=C(C)NC(C)=C1C(=O)OCC | – | – | – | – | – | – | – | – |
| 124 | CCOC(=O)C1=C(C)NC(C)=C(C(=O)OCC)C1c1ccc(OCC)cc1 | > 30 | – | – | – | – | – | – | – |
| 97.4 | CCOC(=O)C1=C(C)NC(C)=C(C(=O)OCC)C1c1ccc(SC)cc1 | > 30 | – | – | – | – | – | – | – |
| 60.2 | CCOC(=O)C1=C(C)NC(C)=C(C(=O)OCC)C1c1ccccc1F | > 30 | – | – | – | – | – | – | – |
| 112 | CCOC(=O)C1=C(C)NC(C)=C(C(=O)OCC)C1CCc1ccccc1 | 26.7 | – | – | – | – | – | – | – |
| 72.4 | CCOC(=O)C1=C(C)NC(C)=C(C(=O)OCC)C1c1ccc(Cl)cc1 | 27.9 | – | – | – | – | – | – | – |
